According to ChEMBL document CHEMBL3102858, “Anti-hepatitis C virus dinorditerpenes from the roots of Flueggea virosa” (J Nat Prod, 2014):

Tested on: Hepatitis C virus
Experiment: Antiviral activity against HCV expressing JC1-Luc2A infected in Huh7.5 cells assessed as inhibition of viral infection after 72 hrs by luciferase reporter gene assay
Assay type: functional, organism-based, Hepacivirus hominis
Settings: Huh7.5, 72 h
In short: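 Huh7.5 cells were preseeded at 1 × 10^4 cells/well for 24 h, then exposed to JC1-Luc2A reporter HCV (0.1 MOI) for 4 h. The inoculum was removed and the cells washed three times. Fresh medium with compounds was added. After 72 h, luciferase activity was read in cell lysates (Bright-Glo). EC50 is the concentration inhibiting HCVcc infection by 50%.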

Row | EC50 [µM] | Compound
1 | 52.7 | C=C[C@]1(C)C=C2CC[C@H]3C(C)(C)[C@H](O)CC[C@]3(C)[C@H]2C[C@@H]1O
2 | 27.4 | COc1cc2c(cc1CO)C=C[C@@H]1C(C)(C)[C@H](O)CC[C@@]21C
3 | 30.5 | COc1cc2c(cc1CO)C=C[C@@H]1C(C)(C)[C@@H](O)CC[C@@]21C
4 | 7.5 | COc1cc2c(cc1C)[C@H]1C[C@@H]3C(C)(C)[C@H](O)CC[C@@]23CO1

More lines, now with the values behind:

Row | Compound | EC50 [µM]
5 | Cc1cc2c(cc1O)[C@]1(C)CC[C@H](O)C(C)(C)[C@H]1C=C2 | 5.6
6 | Cc1cc2c(cc1O)[C@]1(C)CC[C@H](O)C(C)(C)[C@H]1CC2 | 12
7 | COc1cc2c(cc1C)C=C[C@@H]1C(C)(C)[C@H](O)CC[C@@]21C | 24.9
8 | Cc1cc2c(cc1O)[C@]1(C)CCC(=O)C(C)(C)[C@H]1C=C2 | 25.5
9 | COc1cc2c(cc1C)C=C[C@@H]1C(C)(C)C(=O)CC[C@@]21C | 47.3
10 | Cc1cc2c(cc1O)[C@]1(C)CCC(=O)C(C)(C)[C@H]1[C@H](O)C2 | 52.8
11 | COc1cc2c(cc1C)CC[C@@H]1C(C)(C)[C@@]3(O)CC[C@@]21CO3 | 6.6
12 | C=CCc1ccc(O)c(-c2ccc(O)c(CC=C)c2)c1 [HONOKIOL] | 9.4
13 | C=Cc1c(C)c(O)cc2c1CC[C@@H]1C(C)(C)[C@H](O)CC[C@@]21C [SPRUCEANOL] | 5

Tested on: not listed separately
Experiment: Therapeutic index, ratio of IC50 for human Huh7.5 cells to EC50 for HCV
Assay type: cell-based, Huh-7
Settings: read-out: Ratio IC50/EC50
In short: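 TI was calculated as IC50/EC50. IC50 came from the 72 h Huh7.5 viability assay and EC50 from the 72 h JC1-Luc2A HCVcc luciferase infection assay.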

Row | Compound | selectivity ratio
14 | Cc1cc2c(cc1O)[C@]1(C)CC[C@H](O)C(C)(C)[C@H]1C=C2 | 9.8
15 | Cc1cc2c(cc1O)[C@]1(C)CC[C@H](O)C(C)(C)[C@H]1CC2 | 4.5
16 | C=C[C@]1(C)C=C2CC[C@H]3C(C)(C)[C@H](O)CC[C@]3(C)[C@H]2C[C@@H]1O | 3.2
17 | COc1cc2c(cc1C)C=C[C@@H]1C(C)(C)[C@H](O)CC[C@@]21C | 2.8
18 | COc1cc2c(cc1CO)C=C[C@@H]1C(C)(C)[C@H](O)CC[C@@]21C | 4.6
19 | COc1cc2c(cc1CO)C=C[C@@H]1C(C)(C)[C@@H](O)CC[C@@]21C | 4.9
20 | Cc1cc2c(cc1O)[C@]1(C)CCC(=O)C(C)(C)[C@H]1C=C2 | 3.4
21 | COc1cc2c(cc1C)C=C[C@@H]1C(C)(C)C(=O)CC[C@@]21C | 1.7
22 | Cc1cc2c(cc1O)[C@]1(C)CCC(=O)C(C)(C)[C@H]1[C@H](O)C2 | 5.5
23 | COc1cc2c(cc1C)[C@H]1C[C@@H]3C(C)(C)[C@H](O)CC[C@@]23CO1 | 55.9
24 | COc1cc2c(cc1C)CC[C@@H]1C(C)(C)[C@@]3(O)CC[C@@]21CO3 | 45
25 | C=CCc1ccc(O)c(-c2ccc(O)c(CC=C)c2)c1 [HONOKIOL] | 6.2
26 | C=Cc1c(C)c(O)cc2c1CC[C@@H]1C(C)(C)[C@H](O)CC[C@@]21C [SPRUCEANOL] | 10.5

Tested on: not listed separately
Experiment: Cytotoxicity against human Huh7.5 cells after 72 hrs
Assay type: cell-based
Settings: Huh-7, 72 h
In short: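 Huh7.5 cells, derived from human hepatoma Huh7, were grown in DMEM with 10% heat-inactivated FBS and 1% nonessential amino acids. They were preseeded at 1 × 10^4 cells/well for 24 h, then given serial compound concentrations. Viable cells were measured after 72 h with the CellTiter 96 Aqueous One Solution kit. IC50 is the concentration inhibiting cell growth by 50%.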

Row | Compound | IC50 [µM]
27 | Cc1cc2c(cc1O)[C@]1(C)CC[C@H](O)C(C)(C)[C@H]1C=C2 | 54.9
28 | Cc1cc2c(cc1O)[C@]1(C)CC[C@H](O)C(C)(C)[C@H]1CC2 | 54.3
29 | C=C[C@]1(C)C=C2CC[C@H]3C(C)(C)[C@H](O)CC[C@]3(C)[C@H]2C[C@@H]1O | 167
30 | COc1cc2c(cc1C)C=C[C@@H]1C(C)(C)[C@H](O)CC[C@@]21C | 70
31 | COc1cc2c(cc1CO)C=C[C@@H]1C(C)(C)[C@H](O)CC[C@@]21C | 125
32 | COc1cc2c(cc1CO)C=C[C@@H]1C(C)(C)[C@@H](O)CC[C@@]21C | 151
33 | Cc1cc2c(cc1O)[C@]1(C)CCC(=O)C(C)(C)[C@H]1C=C2 | 86.5
34 | COc1cc2c(cc1C)C=C[C@@H]1C(C)(C)C(=O)CC[C@@]21C | 81.8
35 | Cc1cc2c(cc1O)[C@]1(C)CCC(=O)C(C)(C)[C@H]1[C@H](O)C2 | 292
36 | COc1cc2c(cc1C)[C@H]1C[C@@H]3C(C)(C)[C@H](O)CC[C@@]23CO1 | 419
37 | COc1cc2c(cc1C)CC[C@@H]1C(C)(C)[C@@]3(O)CC[C@@]21CO3 | 297
38 | C=Cc1c(C)c(O)cc2c1CC[C@@H]1C(C)(C)[C@H](O)CC[C@@]21C [SPRUCEANOL] | 52.4
